From ChEMBL document CHEMBL4130549, “Synthesis and bioactivities study of new antibacterial peptide mimics: The dialkyl cationic amphiphiles” (Eur J Med Chem, 2018) come the findings set out here.

Active and inactive are the calls of the source. The calls are words filed in the database; no cut-off is given here.

The test system of data set [1] is Escherichia coli. Briefly: Ratio of MIC for Escherichia coli ATCC 25922 after 20 serial passages to MIC for Escherichia coli ATCC 25922. Format: functional, organism-based. The gist of the method:
(§1)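 Sub-MIC serial passaging: after an initial broth microdilution MIC, cells grown at MIC/2 were transferred into a new MIC assay after each 24 h incubation, for 20 passages. MIC was plotted against days to follow resistance development. Passaging controls were norfloxacin for S. aureus and colistin for E. coli.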

The subject of data set [2] is Staphylococcus aureus. Briefly: Ratio of MIC for Staphylococcus aureus ATCC 29213 after 20 serial passages to MIC for Staphylococcus aureus ATCC 29213. In kind it is functional. The gist of the method:
as §1

Data set [3] relates to Escherichia coli. Briefly: Bactericidal activity against Escherichia coli ATCC 25922 at 12 after 6 hrs by time kill assay. In kind it is functional, organism-based.
Data set [4] concerns Staphylococcus aureus. As to the kind of experiment: Bactericidal activity against Staphylococcus aureus ATCC 29213 at 12 ug/ml after 6 hrs by time kill assay. In kind it is functional, organism-based. The gist of the method: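 Time-kill: an overnight S. aureus ATCC 29213 culture was diluted 1:10,000 in Mueller-Hinton broth and grown 2 h (early exponential) or 5 h (late exponential) at 37 °C and 225 rpm. Cells were then exposed in tubes under the same conditions. At intervals, aliquots were pelleted, resuspended in PBS, serially diluted tenfold, plated on agar overnight, and counted as CFU/mL. Biological replicates were run.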

Data set [5] can be described thus: Hemolytic activity in sheep RBC. In kind it is ADME, cell-based, Ovis aries, Erythrocyte. The conditions noted are these: sheep red blood cells (erythrocytes). The gist of the method:
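Sheep RBCs suspended at 5% in PBS; 150 µL added to 50 µL compound dilutions (5120 to 10 µg/mL series). Incubated 1 h at 37 °C, then centrifuged; supernatant absorbance read at 540 nm. Lysis (%) = (A−A0)/(Atotal−A0)×100, with untreated 5% RBC as A0 and 0.1% Triton X-100 as total.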

Data set [6] relates to Escherichia coli. Briefly: Antibacterial activity against Escherichia coli. Format: functional. A digest of the protocol:
(§2)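 Broth microdilution per CLSI in cation-adjusted Mueller-Hinton broth; 4-6 h cultures (~10⁸ CFU/mL) diluted to ~10⁶ CFU/mL and mixed 1:1 with twofold dilutions of water-dissolved compound (256 to 0.5 µg/mL). Incubated 16-20 h at 37 °C; MIC read visually. Each concentration run in duplicate, whole experiment repeated at least twice. MRSA, KPC and NDM-1 strains were clinical isolates.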

Data set [7] relates to Staphylococcus aureus. As to the kind of experiment: Antibacterial activity against Staphylococcus aureus. In kind it is functional. The gist of the method:
as §2

Another data set concerns Enterococcus faecalis. As to the kind of experiment: Antibacterial activity against Enterococcus faecalis. In kind it is functional. A digest of the protocol:
as §2

Data set [8] relates to Staphylococcus aureus. As to the kind of experiment: Antibacterial activity against methicillin-resistant Staphylococcus aureus. In kind it is functional.

On to COLISTIN, for which the Ratio with Escherichia coli [1] turned out to be 32.

Consider `CCn1cc(C(=O)O)c(=O)c2cc(F)c(N3CCNCC3)cc21` [NORFLOXACIN], for which, in the data set on Staphylococcus aureus [2], the Ratio was 256.

With `CO[C@@]1(NC(=O)[C@H](C(=O)O)c2ccc(O)cc2)C(=O)N2C(C(=O)O)=C(CSc3nnnn3C)CO[C@@H]21`, the outcome in the data set with Escherichia coli [3] was inactive.

Consider `CN[C@H](CC(C)C)C(=O)N[C@H]1C(=O)N[C@@H](CC(N)=O)C(=O)N[C@H]2C(=O)N[C@H]3C(=O)N[C@H](C(=O)N[C@H](C(=O)O)c4cc(O)cc(O)c4-c4cc3ccc4O)[C@H](O)c3ccc(c(Cl)c3)Oc3cc2cc(c3O[C@@H]2O[C@H](CO)[C@@H](O)[C@H](O)[C@H]2O[C@H]2C[C@](C)(N)[C@H](O)[C@H](C)O2)Oc2ccc(cc2Cl)[C@H]1O`, for which the result in the data set with Staphylococcus aureus [4] was inactive.

For orientation: HC50 means the concentration that lyses half of the red blood cells. The MIC is the least concentration at which growth counts as inhibited. Higher therefore signals weaker potency. In turn, H-GIGKFLKKAKKFGKAFVKLLKK-NH2 yielded an HC50 in data set [5] of 120 µg/mL. Further, the MIC was 16 to 32 µg/mL against Escherichia coli [6], 8 to 16 µg/mL against Staphylococcus aureus [7], 64 µg/mL against Enterococcus faecalis and 16 to 32 µg/mL with Staphylococcus aureus [8].
